From ChEMBL document CHEMBL1240347, “MK-7009, a potent and selective inhibitor of hepatitis C virus NS3/4A protease” (Antimicrob Agents Chemother, 2010) come the findings set out here.

Data set [1] addresses Chymotrypsin-like elastase family member 1 (Homo sapiens, UniProt Q9UNI1). The data set is described as follows: Inhibition of human Pancreatic elastase 1.
Data set [2] deals with Hepatitis C virus. As to the kind of experiment: Antiviral activity against Hepatitis C virus containing NS3/Q41R protease mutant activity by TaqMan-based assay. Type of data set: functional, organism-based, Hepacivirus hominis.
Data set [3] deals with Hepatitis C virus. The data set is described as follows: Inhibition of Hepatitis C virus genotype 1b NS3/4A protease activity. More on the design: species or system Hepatitis C virus subtype 1b. The procedure, abridged:
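Recombinant NS3/4A protease was expressed in and purified from E. coli. Inhibition was measured by a time-resolved, internally quenched fluorescence assay at low enzyme concentration. Kis were reported.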

Data set [4] in a line: Cmax in Chimpanzee at 10 mg/kg, po by LC/MS/MS analysis. The format is ADME, organism-based, Pan troglodytes. More on the design: dose 10 mg/kg, route oral. The note with it: in vivo. The procedure, abridged: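 Two HCV-uninfected chimpanzees (about 57 and 52 kg) drank the dose voluntarily in a chocolate milk vehicle (0.67 ml/kg). EDTA plasma was stored at −70°C and quantified by LC/MS/MS after protein precipitation.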

Data set [5] is described as follows: Plasma clearance in rhesus monkey at 2 mg/kg, iv by LC/MS/MS analysis. The arrangement: dose 2 mg/kg, route intravenous. Type of data set: ADME, organism-based, Macaca mulatta. The procedure, abridged: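 Fasted animals received an IV bolus in DMSO at 1.0 ml/kg for rats and 0.1 ml/kg for dogs and rhesus monkeys, at 2 mg/kg; n = 3 per species. Blood was drawn into EDTA tubes at set times, and plasma was separated by centrifugation and stored at −70°C. Drug was quantified by LC/MS/MS after protein precipitation.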

Data set [6] has as its system Hepatitis C virus. As to the kind of experiment: Antiviral activity against Hepatitis C virus containing NS3/4a ps36 sequence by transient cell-base protease activity. The format is functional, organism-based, Hepacivirus hominis. Put shortly:
(§1)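 Transient cell-based phenotype assay of protease activity, using NS3/4A sequences cloned from plasma of HCV-infected patients. EC50s were determined.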

The subject of data set [7] is Hepatitis C virus. The data set is described as follows: Antiviral activity against Hepatitis C virus containing NS3/4a ps38 sequence by transient cell-base protease activity. The format is functional, organism-based, Hepacivirus hominis. Put shortly:
as §1

Chymotrypsin-like elastase family member 1, sequence (Q9UNI1 whole entry): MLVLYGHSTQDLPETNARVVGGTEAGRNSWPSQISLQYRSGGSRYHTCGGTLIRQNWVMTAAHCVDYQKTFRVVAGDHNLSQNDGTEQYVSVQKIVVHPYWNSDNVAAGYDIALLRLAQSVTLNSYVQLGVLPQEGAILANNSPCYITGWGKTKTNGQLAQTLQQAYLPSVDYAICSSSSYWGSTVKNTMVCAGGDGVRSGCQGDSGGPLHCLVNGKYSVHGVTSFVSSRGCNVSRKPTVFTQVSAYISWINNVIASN

By IC50 is commonly meant the concentration that gives 50% inhibition. For orientation: EC50 means the midpoint of the concentration-response curve. As a reminder, the Ki is a measure of affinity in units of concentration, obtained from inhibition or displacement. Broadly, the Cmax is the peak of the concentration-time curve. For orientation: clearance means the volume of plasma or blood freed of the substance per unit of time. Consider `CC[C@@H]1C[C@]1(NC(=O)[C@@H]1C[C@@H]2CN1C(=O)[C@H](C(C)(C)C)NC(=O)OCC(C)(C)CCCCc1cccc3c1CN(C3)C(=O)O2)C(=O)NS(=O)(=O)C1CC1` [VANIPREVIR], for which the 50% inhibitory concentration (IC50) in data set [1] is > 10000 nM. Further, the EC50 turned out to be 5.2 nM in the data set with Hepatitis C virus [2], 4.9 nM in the data set with Hepatitis C virus [6] and 6 nM with Hepatitis C virus [7]. In the data set on Hepatitis C virus [3], affinity was put at a Ki of 0.06 nM. The maximum concentration (Cmax) in data set [4] was 900 nM. In data set [5], the clearance came out at 18 mL/min/kg.
